Bioassay records (PubChem)
TPT1 inhibitor: inhibitors of Candida albicans tRNA 2'-phosphotransferase TPT1 | recombinant caTPT1, FP RNA substrate dephosphorylation | inhibition, % at 5 µM | 0.81% of 300,000 active;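 active = inhibition above the mean of all tested compounds plus 3 SD, set per screening campaign, cut at about 24% in these data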;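 note: plate controls were DMSO alone for no effect and ferristatin control at 100 nM for full effect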
Rin1-Abl PPI inh: blocks binding of human Rin1 to Abl. P00519+Q13671. TR-FRET Rin1/Abl binding, biochemical. inhibition, % at 7.35 µM. 0.4% of 360,000 active. AID 588664; in the data active = inhibition above about 5%, passing the limit was not always enough
CSN deneddyl inh: blocks human CSN-mediated cullin deneddylation; Q92905; Purified CSN, SCF-Nedd8-OG deneddylation, fluorescence polarization; inhibition, % at 12.5 µM; 0.38% of 360,000 active;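 active = pattern-corrected inhibition above about 35%, with an unprinted fluorescence ratio check between 0.5 and 1.5, limit read from the data, passing the limit was not always enough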;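 note: 0% = enzyme with substrate and 100% = substrate without enzyme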
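Assay system: HEK293T-derived human Csn5 enzyme; quantity: 0.24 nM enzyme; medium: Tris/NaCl/DTT buffer, pH 7.5; also added: substrate SCFSkp2-Nedd8OG, 10 nM; doses: 12.5 µM compound; schedule: 90 min reaction at room temperature; signal: FP; read-out: % inhibition of substrate cleavage by Csn5; benchmarks: substrate-only high control, full reaction low control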
Neddyl block: cullin neddylation inhibition. P61081+Q13564. TR-FRET cullin neddylation, biochemical. inhibition, % at 25 µM. 0.58% of 360,000 active; in the data active = inhibition above about 36%
Target sequence (P61081 whole entry, looked up): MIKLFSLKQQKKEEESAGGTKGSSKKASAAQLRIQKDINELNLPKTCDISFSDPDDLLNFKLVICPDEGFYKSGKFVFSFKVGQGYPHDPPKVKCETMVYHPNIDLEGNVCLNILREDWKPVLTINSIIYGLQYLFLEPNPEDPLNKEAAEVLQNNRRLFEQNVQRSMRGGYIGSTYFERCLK
Target sequence (Q13564 whole entry, looked up): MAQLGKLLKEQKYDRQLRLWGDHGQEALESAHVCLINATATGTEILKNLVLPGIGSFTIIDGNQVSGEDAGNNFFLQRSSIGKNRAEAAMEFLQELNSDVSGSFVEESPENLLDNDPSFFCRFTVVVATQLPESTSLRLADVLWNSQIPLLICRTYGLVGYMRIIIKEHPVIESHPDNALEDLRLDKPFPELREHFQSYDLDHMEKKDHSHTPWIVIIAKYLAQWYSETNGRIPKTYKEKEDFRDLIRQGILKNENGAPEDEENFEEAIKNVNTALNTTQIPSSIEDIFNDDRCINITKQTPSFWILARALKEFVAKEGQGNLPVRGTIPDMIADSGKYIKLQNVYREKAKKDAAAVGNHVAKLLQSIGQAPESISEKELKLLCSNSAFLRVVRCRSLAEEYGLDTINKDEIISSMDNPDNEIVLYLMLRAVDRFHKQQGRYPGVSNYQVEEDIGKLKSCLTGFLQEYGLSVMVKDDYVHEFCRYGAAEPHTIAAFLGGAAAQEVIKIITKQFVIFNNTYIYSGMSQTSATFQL
HNF4A DNA FP: change in binding of human HNF4 alpha to DNA | P41235 | HNF4a-FITC DNA binding, fluorescence polarization, 1 h | activity change, % at 10 µM | 0.3% of 360,000 active; in the data active = activity change above about 30%, passing the limit was not always enough
Rpn11 block: blocks the human proteasome subunit Rpn11. O00487. human 26S proteasome, Ub4-pepOG fluorescence polarization; 20S core pre-blocked with epoxomicin. inhibition, % at 20 µM. 0.59% of 360,000 active;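 active = inhibition at 20 µM, scaled to each plate's controls, above about 33%, limit read from the data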
Rpn11 inh conf: Rpn11 inhibition confirmation, single concentration | shares compounds with Rpn11 block | purified human 26S proteasome, Ub4-pepOG fluorescence polarization; proteasome pretreated with epoxomicin | inhibition, % at 20 µM | 29% of 1,900 active | AID 602318
MMP-2 counter-1: MMP-2 (human) inhibition counter-screen; shares compounds with Rpn11 block; recombinant MMP-2, FRET peptide cleavage fluorescence; inhibition, % at 20 µM; 4% of 1,900 active;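 note: human MMP-2 activated beforehand with APMA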
Thrombin inh: thrombin (bovine) inhibition counter-screen; shares compounds with Rpn11 block; bovine thrombin cleavage of Ub4-pepOG, fluorescence polarization; inhibition, % at 20 µM; 13% of 1,900 active; AID 602333;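 active = mean inhibition at least 40% at 20 µM, or signal 3 deviations below plate average, so some actives read negative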;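 note: plate controls were thrombin with DMSO for no effect and buffer wells lacking thrombin for full effect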
CSN5 deneddyl: validation of inhibitors of human CSN-mediated cullin deneddylation; shares compounds with CSN deneddyl inh; Csn5 deneddylation of SCF-Nedd8OG, fluorescence polarization, 90 min; AID 720654; inhibition, % at 16.6 µM; 62% of 540 active; in the data active = inhibition above about 50%;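 note: 0% = DMSO with enzyme and 100% = no enzyme wells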
MMP-2 counter-2: counter-screen for CSN deneddylation inhibitors: human MMP-2 inhibition; recombinant MMP-2, FRET substrate fluorescence, 60 min; shares compounds with CSN deneddyl inh; 33% of 540 active; AID 720655; inhibition, % at 16.6 µM;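 active = corrected plate-normalized z-score of 5 or more, or -5 or less, or inhibition of 15% or more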;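 note: plate controls were DMSO wells with enzyme for no effect and buffer wells lacking MMP-2 for full effect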
Thrombin cntr: thrombin (bovine) inhibition, counter-screen for CSN hits | AID 720656 | 49% of 540 active | bovine thrombin cleavage of Ub4-pepOG, fluorescence polarization | inhibition, % at 16.6 µM | shares compounds with CSN deneddyl inh;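 active = inhibition at or above a set limit, with a fluorescence interference ratio between 0.5 and a set maximum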
* hit, by the source's call; nt = no result given; + = active, no number; ! = not active in a repeat. Hits are enriched below; roughly 2.4% of the tested compounds scored in any of these assays. Cut-off read from the data, not from the text of the source, unless noted: active = inhibition above about 40%; inactive = the rest.

SMILES	TPT1 inhibitor	Rin1-Abl PPI inh	CSN deneddyl inh	Neddyl block	HNF4A DNA FP	Rpn11 block	Rpn11 inh conf	MMP-2 counter-1	Thrombin inh	CSN5 deneddyl	MMP-2 counter-2	Thrombin cntr
O=C1NN(c2ccc(Cl)cc2)C(=O)/C1=C\c1ccc(-c2cccc(C(=O)O)c2)o1	nt	-1.5	36.5*	15.8	-20.4	103.6*	141.9*	17.4	12.0	46.3	15.4*	24.1*
COC(=O)c1c(NC(=O)COC(=O)c2ccc(NC(=O)CC#N)cc2)sc2c1CCCCC2	17.4	-0.5	57.2*	9.3	-3.8	95.9*	106.1*	18.6	32.6	42.2	6.8	12.7
Cn1c(SCC(=O)c2ccccc2)nnc1-c1cccc(N)c1	-8.4	-2.1	3.6	0.0	-4.4	7.2	nt	nt	nt	nt	nt	nt
CC(C)/C=C/C(=O)N1CCC(N2CCC(C(=O)NCc3ccccn3)CC2)CC1	-12.8	-0.5	-3.5	6.9	1.9	-12.7	nt	nt	nt	nt	nt	nt
COc1ccccc1-n1cnc2c(c1=O)c1nc3ccccc3nc1n2-c1ccc(C)cc1	2.8	-1.3	47.3*	9.1	15.0	89.7*	7.6	-92.3	-20.9	98.9*	5.2	2.9
CCN1CCN(Cc2ccc(NC(=O)c3cc(NC(=O)c4cncc(-c5ccc(C#N)cc5)c4)cc(OC)c3)cc2C(F)(F)F)CC1	-0.3	-5.2	138.0*!	-50.4	44.8*!	63.8*	55.9*	-43.5	60.1*	-73.7	16.6*	5.4
Cc1cc(C)n2c(Nc3ccc4c(c3)OCCO4)c(CCc3ccccc3)nc2n1	nt	nt	-2.7	17.6	0.8	nt	nt	nt	nt	nt	nt	nt
S=C(NCc1ccccc1)N1CCN(Cc2ccc3c(c2)OCO3)CC1	-2.8	1.6	5.2	13.8	-6.3	-3.1	nt	nt	nt	nt	nt	nt
COc1cc([N+](=O)[O-])cc(/C=C2/SC(=S)N(Cc3ccccc3)C2=O)c1O	0.1	-2.8	39.5*	-33.4	42.1*	60.8*	64.1*	55.0*	35.9	nt	-1.1	43.6*
Cc1ccc2nc(NCc3ccccc3)c(C=NCc3ccccc3)c(=O)n2c1	-1.4	1.3	3.7	18.3	0.7	-2.3	nt	nt	nt	nt	nt	nt
Cc1c2cnn(CC(=O)Nc3c(F)c(F)cc(F)c3F)c(=O)c2c(C)n1Cc1ccccc1F	1.6	1.2	62.1*	1.4	-52.6	85.6*	133.9*	24.5	22.4	2.3	7.1	13.3
COc1ccc(CCn2c(N)c(C(=O)NCc3ccco3)c3nc4ccccc4nc32)cc1OC	22.7	3.6	38.0*	20.9	8.8	45.2*	-7.7	4.1	-9.1	96.4*	4.7	-15.5
CCOC(=O)C1CCN(C(=O)Cn2c(=O)c3cccn3c3cccnc32)CC1	-1.8	-2.4	2.7	-2.8	-0.1	4.4	nt	nt	nt	nt	nt	nt
O=C(/C=C/c1ccco1)Nc1cccc(C(=O)Nc2ccccc2C(=O)O)c1	5.3	-0.7	42.0*	-4.2	-32.5	70.4*	57.0*	-13.8	30.7	54.2*	6.0	12.5
Oc1c(C=Nc2cccnc2)sc2ccccc12	15.5	-0.8	8.7	-7.9	13.7	13.1	nt	nt	nt	nt	nt	nt
O=C(CCCN1C(=O)/C(=C/c2ccco2)SC1=S)Nc1cccc(C(=O)O)c1	11.9	-1.8	44.8*	8.8	-41.2	36.6*	-3.2	45.4*	0.5	80.0*	25.1*	0.9
CC1(C)Cc2c(sc(NC(=O)COc3cccc4ccccc34)c2C#N)C(C)(C)N1	3.3	-2.0	101.4*	17.9	213.7*	53.9*	32.9	-111.7	0.9	-27.6	-8.8	-5.9
CC(OC(=O)CCC(=O)c1cccs1)C(=O)NC1CCCCC1C (stereo not drawn)	nt	2.0	-2.7	-17.9	0.6	5.4	nt	nt	nt	nt	nt	nt
O=C(N/N=C/c1ccccn1)c1cc(-c2ccc3ccccc3c2)n[nH]1	0.3	-2.2	40.9*	-6.5	0.1	136.9*	84.9*	-7.2	57.5*	nt	20.0*	17.4*
O=C(CSc1nnc(-c2ccccn2)o1)Nc1ccccc1Cl	0.5	-1.1	-2.5	-2.0	-2.5	9.8	nt	nt	nt	nt	nt	nt
CCOC(=O)c1sc2nc3c(SCC(=O)O)cc(C(=O)c4ccccc4O)cn3c(=O)c2c1C	3.3	-1.6	47.3*	21.1	-64.3	100.4*	44.5*	12.5	+	109.1*	22.1*	-27.5
O=Cc1cn(-c2ccccc2)nc1-c1cc2cc(O)ccc2oc1=O	7.2	-4.6	84.3*	nt	-10.5	110.9*	41.8*	13.3	34.2	-19.0	5.0	14.7
CN(C)c1ccc(-c2csc(C(C)(O)c3cccc(F)c3)n2)cc1 (stereo not drawn)	nt	-3.3	-1.2	-14.7	0.0	-3.2	nt	nt	nt	nt	nt	nt
COc1ccccc1C(=O)Nc1ccc(C(=O)N2CCCC2)cc1	-3.1	7.5	2.1	-3.8	1.9	3.1	nt	nt	nt	nt	nt	nt
O=C(N/N=C/c1ccncc1)c1cccc(S(=O)(=O)Nc2ccc(Cl)cc2)c1	-0.6	-0.6	72.3*	-8.6	-26.2	105.5*	139.4*	46.1*	11.6	nt	34.8*	-6.2
Cc1ccc(Cn2c(C(C)Nc3nc(-c4ccc(C)cc4)cs3)nc3cc(Cl)c(Cl)cc32)cc1 (stereo not drawn)	9.3	0.9	38.2*	-18.6	-43.6	71.4*	65.1*	51.0*	-40.7	55.0*	15.1*	7.5
c1ccc(CNc2c3ccccc3nc3ccccc23)cc1	4.7	-5.5	-5.3	30.5	-16.6	-7.9	nt	nt	nt	nt	nt	nt
CC(=NCc1cccc(Cl)c1)c1nc(-c2ccco2)oc1O	-3.2	-1.2	-4.2	-14.2	-0.2	-7.9	nt	nt	nt	nt	nt	nt
Cc1nnsc1SCCNC(=O)c1c(F)cccc1F	0.6	2.0	-5.9	2.4	-0.7	-3.4	nt	nt	nt	nt	nt	nt
O=C(CN1C(=O)/C(=C/c2ccco2)SC1=S)Nc1ccc(O)c(C(=O)O)c1	11.6	4.0	56.2*	24.5	-28.4	81.2*	16.5	10.2	9.2	56.7*	21.3*	10.9
